Our source for the Activity and inhibition in vivo values is ChEMBL document CHEMBL1139875, “Discovery of 4-aminobutyric acid derivatives possessing anticonvulsant and antinociceptive activities: a hybrid pharmacophore approach” (2007).

For test [1], the system named is Mus musculus. The test is described as follows: Anticonvulsant activity in Swiss Albino mouse at 300 mg/kg, ip after 0.5 hr by scPIC test. The class given is functional, organism-based. Details: dose 300 mg/kg. The method in brief:
(§1)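 Mice (Swiss, 20-25 g) given i.p. doses of 30, 100 and 300 mg/kg under ADD program protocols, three per group, examined at 0.5 and 4 h in MES, scPTZ, scSTY or scPIC seizure tests. Value is the minimum dose protecting half or more of the mice.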

Test [2] deals with Rattus norvegicus. The test is described as follows: Anti-cold allodynia effect in Sprague-Dawley rat CCI model assessed as duration of paw withdrawal at 100 mg/kg, ip after 0.5 hr. It counts as functional. The settings on record: route intraperitoneal. The method in brief:
(§2)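 CCI by sciatic nerve ligation under pentobarbital (65 mg/kg i.p.). Rats tested at baseline and 9 days post-surgery; those with allodynia dosed i.p. 100 mg/kg, vehicle 30% v/v PEG 400 in water. Acetone (100-200 µL) misted on midplantar affected paw; withdrawal duration recorded, three samples averaged, at least 3 min apart; n = 4.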

Test [3] concerns Rattus norvegicus. The test can be described thus: Anti-cold allodynia effect in Sprague-Dawley rat CCI model assessed as duration of paw withdrawal 100 mg/kg, ip after 2.5 hr. It counts as functional. The settings on record: route intraperitoneal. The method in brief:
as §2

The subject of test [4] is Mus musculus. The test can be described thus: Anticonvulsant activity in Swiss Albino mouse at 300 mg/kg, ip after 4 hrs by MES test. It counts as functional, organism-based. Details: dose 300 mg/kg. The method in brief: as §1
Test [5] concerns Mus musculus. The test is described as follows: Analgesic activity in Swiss Albino mouse assessed as inhibition of acetic acid-induced writhing responses at 100 mg/kg, ip. The class given is functional. Conditions: route intraperitoneal. The method, boiled down:
(§3)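 Mice in groups of six dosed i.p. at 100 mg/kg, controls receiving 30% v/v PEG 400 in water. Writhing induced by i.p. 0.1 mL of 3% v/v acetic acid 1 h after drug. Writhes (abdominal stretch with at least one hind limb extended) counted over 30 min; % inhibition calculated. Mean ± SEM, Student's t test.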
Background: Writhing tests count abdominal constrictions after an irritant is injected.

The test system of test [6] is Mus musculus. The test is described as follows: Analgesic activity in Swiss Albino mouse assessed as number of acetic acid-induced writhing per 30 min after 100 mg/kg, ip. It counts as functional. Conditions: route intraperitoneal. The method, boiled down:
as §3

The test system of test [7] is Mus musculus. The test can be described thus: Anticonvulsant activity in Swiss Albino mouse at 300 mg/kg, ip after 4 hrs by scSTY test. It counts as functional, organism-based. Details: dose 300 mg/kg. The method in brief:
as §1

Test [8] has as its system Rattus norvegicus. The test is described as follows: Anti-cold allodynia effect in Sprague-Dawley rat CCI model assessed as duration of paw withdrawal 100 mg/kg, ip after 1.5 hr. The class given is functional. The settings on record: route intraperitoneal. The method, boiled down:
as §2

Test [9] deals with Mus musculus. The test can be described thus: Anticonvulsant activity in Swiss Albino mouse at 300 mg/kg, ip after 0.5 hr by scSTY test. It counts as functional, organism-based. Details: dose 300 mg/kg. The method in brief: as §1
Test [10] has as its system Mus musculus. The test can be described thus: Anticonvulsant activity in Swiss Albino mouse at 300 mg/kg, ip after 4 hrs by scPIC test. The class given is functional, organism-based. Also on record: dose 300 mg/kg. The method, boiled down:
as §1

Test [11] deals with Mus musculus. The test is described as follows: Neurotoxicity in Swiss Albino mouse at 300 mg/kg, ip after 4 hrs by rotarod test. Details: dose 300 mg/kg. It counts as functional, organism-based. The method, boiled down:
(§4)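 Swiss mice (20-25 g) are trained on an accelerating rotorod (10 rpm, 3.2 cm rod), then injected i.p. at 30, 100 or 300 mg/kg, with three per group. Neurotoxicity means failure to keep equilibrium for at least 1 min in each of three trials, checked at 0.5 and 4 h. The value reported is the minimum dose affecting half or more of the mice.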
A general note: Falling from the rotarod earlier than controls is read as motor impairment.

Test [12] deals with Rattus norvegicus. The test is described as follows: Anti-cold allodynia effect in Sprague-Dawley rat CCI model assessed as duration of paw withdrawal 100 mg/kg, ip after 2 hr. It counts as functional. Conditions: route intraperitoneal. The method, boiled down: as §2
Test [13] has as its system Mus musculus. The test is described as follows: Neurotoxicity in Swiss Albino mouse at 300 mg/kg, ip after 0.5 hr by rotarod test. The class given is functional, organism-based. Details: dose 300 mg/kg. The method in brief:
as §4

Test [14] concerns Mus musculus. The test is described as follows: Anticonvulsant activity in Swiss Albino mouse at 300 mg/kg, ip after 0.5 hr by scPTZ test. The class given is functional, organism-based. Also on record: dose 300 mg/kg. The method, boiled down: as §1
Test [15] relates to Rattus norvegicus. The test is described as follows: Anti-cold allodynia effect in Sprague-Dawley rat CCI model assessed as duration of paw withdrawal 100 mg/kg, ip after 1 hr. The class given is functional. Conditions: route intraperitoneal. The method, boiled down: as §2
Test [16] deals with Mus musculus. The test is described as follows: Anticonvulsant activity in Swiss Albino mouse at 300 mg/kg, ip after 0.5 hr by MES test. It counts as functional, organism-based. Also on record: dose 300 mg/kg. The method, boiled down: as §1

Calls of active or inactive are those of the source. No cut-off for these calls is given here.

As for `O=C(O)CCCNC(=O)N/N=C/c1cccc([N+](=O)[O-])c1`, the result in [1], in test [10] and in [14] was Active. The Activity is listed as 46.3 s in test [2]; 13.7 s in test [3]; 17.7 in [6]; 44.5 s in test [8]; 39.5 s in [12]; 56.9 s in test [15]. Also, the result in [4], in [7], in [9], in [11], in test [13] and in test [16] was inactive. Besides, the inhibition in vivo (as a rule, the drop in the measured response relative to a control, in per cent) at 100 mg/kg in test [5] amounted to 90%.
